Experiments:
C653 = test: Antineoplastic activity against C653 cell line in which [3H]-thymidine was incorporated into DNA; assay type: functional, Mus musculus; design: concentration or dose not given beside the values
Method in brief: (§1)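 Mouse leukemic/myeloma/hybridoma lines kept at 37 °C in RPMI 1640 with 10% heat-inactivated FBS, penicillin, streptomycin, 50 μM mercaptoethanol. 2×10^4 cells/well exposed to drug at 40 μM for 48 h. Drug was diluted from 0.1 M ethanol stock into medium, and controls received ethanol-containing medium. [3H]thymidine (0.1 μCi/well) was then added for 24 h. Cells were harvested onto glass-fibre filters and water-washed, and DNA-incorporated counts were taken by scintillation as % of control.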

X63/OMIL3 cell line = test: Antineoplastic activity against X63/OMIL3 cell line in which [3H]thymidine was incorporated into DNA; assay type: functional, Mus musculus; design: concentration or dose not given beside the values; method in brief: as §1
R6X-B15 = test: Antineoplastic activity against R6X-B15 cell line in which [3H]thymidine was incorporated into DNA; assay type: functional, Mus musculus; method in brief: as §1
WEHI3B = test: Antineoplastic activity against WEHI 3B cell line in which [3H]thymidine was incorporated into DNA; assay type: functional, Mus musculus; design: concentration or dose not given beside the values; method in brief: as §1
[1] = Time course effect on killing of WEHI 3B cells at 30 uM concentration, cells were incubated with it 48 hours before addition of [3H]thymidine; assay type: functional, cell-based; settings: Mus musculus, WEHI3B
Method in brief: (§2)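 Mouse WEHI 3B cells (RPMI 1640, 10% heat-inactivated FBS, penicillin, streptomycin, 50 μM mercaptoethanol, 37 °C) were seeded at 2×10^4 cells/well. Drug was diluted from 0.1 M ethanol stock into medium, with an ethanol vehicle control. After the stated preincubation, [3H]thymidine (0.1 μCi/well) was added for a further 24 h at 37 °C. Cells were harvested on glass-fibre filters, water-washed and scintillation-counted. Result is % cell survival versus control, mean ± SD, n = 8.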

[2] = Compound was evaluated for WEHI-3B cell viability after 24 hour at a concentration of 10 uM of compound was reported.; assay type: functional, Mus musculus
Method in brief: (§3)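 WEHI-3B cells were treated with drug at 0–30 μM for 24 or 48 h in RPMI 1640 with 10% FBS at 37 °C. Cells were then diluted 1:10 in 2.5% trypan blue and counted by light microscopy, with dye-stained cells scored dead. Viability is given as % of untreated control.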

[3] = Compound was evaluated for WEHI-3B cell viability after 48 hour at a concentration of 5 uM of compound was reported.; assay type: functional, Mus musculus; method in brief: as §3
[4] = Compound was evaluated for WEHI-3B cell viability after 48 hour at a concentration of 30 uM of compound was reported.; assay type: functional, Mus musculus; method in brief: as §3
[5] = Compound was evaluated for WEHI-3B cell viability after 48 hour at a concentration of 10 uM of compound was reported.; assay type: functional, Mus musculus; method in brief: as §3
[6] = Time course effect on killing of WEHI 3B cells at 40 uM concentration, cells were incubated with it 24 hr before addition of [3H]-thymidine; assay type: functional, cell-based; settings: Mus musculus, WEHI3B; method in brief: as §2
[7] = Time course effect on killing of WEHI 3B cells at 40 uM concentration, cells were incubated with it 48 hr before addition of [3H]thymidine; assay type: functional, cell-based; settings: Mus musculus, WEHI3B; method in brief: as §2
[8] = Compound was evaluated for WEHI-3B cell viability after 24 hour at a concentration of 2.5 uM of compound was reported.; assay type: functional, Mus musculus; method in brief: as §3
[9] = Time course effect on killing of WEHI 3B cells at 30 uM concentration, cells were incubated with it 3 hr before addition of [3H]thymidine; assay type: functional, cell-based; settings: Mus musculus, WEHI3B; method in brief: as §2
[10] = Compound was evaluated for WEHI-3B cell viability after 48 hour at a concentration of 1.25 uM of compound was reported.; assay type: functional, Mus musculus; method in brief: as §3
[11] = Time course effect on killing of WEHI 3B cells at 30 uM concentration, cells were incubated with it 72 hours before addition of [3H]thymidine; assay type: functional, cell-based; settings: Mus musculus, WEHI3B; method in brief: as §2
[12] = Compound was evaluated for WEHI-3B cell viability after 24 hour at a concentration of 1.25 uM of compound was reported.; assay type: functional, Mus musculus; method in brief: as §3
[13] = Time course effect on killing of WEHI 3B cells at 40 uM concentration, cells were incubated with it 6 hours before addition of [3H]-thymidine; assay type: functional, cell-based; settings: Mus musculus, WEHI3B; method in brief: as §2
[14] = Compound was evaluated for WEHI-3B cell viability after 24 hour at a concentration of 0 uM of compound was reported.; assay type: functional, Mus musculus; method in brief: as §3
[15] = Time course effect on killing of WEHI 3B cells at 30 uM concentration, cells were incubated with it 6 hr before addition of [3H]thymidine; assay type: functional, cell-based; settings: Mus musculus, WEHI3B; method in brief: as §2
[16] = Compound was evaluated for WEHI-3B cell viability after 48 hour at a concentration of 0 uM of compound was reported.; assay type: functional, Mus musculus; method in brief: as §3
[17] = Compound was evaluated for WEHI-3B cell viability after 24 hour at a concentration of 30 uM of compound was reported.; assay type: functional, Mus musculus; method in brief: as §3
[18] = Time course effect on killing of WEHI 3B cells at 40 uM concentration, cells were incubated with it 0 mins before addition of [3H]thymidine; assay type: functional, cell-based; settings: Mus musculus, WEHI3B; method in brief: as §2
[19] = Compound was evaluated for WEHI-3B cell viability after 48 hour at a concentration of 2.5 uM of compound was reported.; assay type: functional, Mus musculus; method in brief: as §3
[20] = Time course effect on killing of WEHI 3B cells at 40 uM concentration, cells were incubated with it 3 hr before addition of [3H]thymidine; assay type: functional, cell-based; settings: Mus musculus, WEHI3B; method in brief: as §2
[21] = Compound was evaluated for WEHI-3B cell viability after 24 hour at a concentration of 5 uM of compound was reported.; assay type: functional, Mus musculus; method in brief: as §3
[22] = Time course effect on killing of WEHI 3B cells at 40 uM concentration, cells were incubated with it 72 hr before addition of [3H]thymidine; assay type: functional, cell-based; settings: Mus musculus, WEHI3B; method in brief: as §2
[23] = Time course effect on killing of WEHI 3B cells at 30 uM concentration, cells were incubated with it 0 minutes before addition of [3H]thymidine; assay type: functional, cell-based; settings: Mus musculus, WEHI3B; method in brief: as §2
[24] = Time course effect on killing of WEHI 3B cells at 30 uM concentration, cells were incubated with it 24 hr before addition of [3H]thymidine; assay type: functional, cell-based; settings: Mus musculus, WEHI3B; method in brief: as §2

Compound | Control (C653) [%] | Control (X63/OMIL3 cell line) [%] | Control (R6X-B15) [%] | Control (WEHI3B) [%] | Viable cells [2] [%] | Viable cells [3] [%] | Viable cells [4] [%] | Viable cells [5] [%] | Viable cells [8] [%] | Viable cells [10] [%] | Viable cells [12] [%] | Viable cells [14] [%] | Viable cells [16] [%] | Viable cells [17] [%] | Viable cells [19] [%] | Viable cells [21] [%] | further results
CCCCCCCCCCCCCCCCOC[C@@H](CO[C@@H]1O[C@@H](CO)[C@@H](O)[C@H](O)[C@@H]1O)OC | 70 | 95 | 89 | 82 |  |  |  |  |  |  |  |  |  |  |  |  | 
CCCCCCCCCCCCCCCCOC[C@@H](COP(=O)([O-])OCC[N+](C)(C)C)OC | 5 | 2.5 | 45 | 0.3 |  |  |  |  |  |  |  |  |  |  |  |  | 
CCCCCCCCCCCCCCCCOC[C@H](CS[C@@H]1O[C@@H](CO)[C@@H](O)[C@H](O)[C@H]1O)OC | 78 | 84 | 98 | 80 |  |  |  |  |  |  |  |  |  |  |  |  | 
CCCCCCCCCCCCCCCCOC[C@H](CS[C@H]1O[C@@H](CO)[C@@H](O)[C@H](O)[C@H]1O)OC | 13 | 71 | 66 | 7 | 53 | 25 | 0 | 0.3 | 75 | 72 | 90 | 100 | 100 | 48 | 64 | 64 | Cell survival [1]: 46%; Cell survival [6]: 20%; Cell survival [7]: 0.5%; Cell survival [9]: 57%; Cell survival [11]: 25%; Cell survival [13]: 27%; Cell survival [15]: 53%; Cell survival [18]: 49%; Cell survival [20]: 49%; Cell survival [22]: 0%; Cell survival [23]: 79%; Cell survival [24]: 48%
CCCCCCCCCCCCCCCCOC[C@H](CO[C@@H]1O[C@@H](CO)[C@@H](O)[C@H](O)[C@@H]1O)OC | 7 | 42 | 75 | 26 |  |  |  |  |  |  |  |  |  |  |  |  | 
CCCCCCCCCCCCCCCCOC[C@H](COP(=O)([O-])OCC[N+](C)(C)C)OC | 4 | 3 | 55 | 0.4 | 0 | 1 | 0 | 0 | 39 | 48 | 44 | 100 | 100 | 0 | 18 | 8 | 

From ChEMBL document CHEMBL1125051, “Synthesis and antineoplastic properties of ether-linked thioglycolipids” (1990)
